Measured values reported in ChEMBL document CHEMBL3585281, “Antibacterial Labdane Diterpenoids from Vitex vestita” (2015).
Converted amounts (≈) assume the structure as drawn.

Legend:
Format in all cases: functional
Bacillus cereus [1] = experiment: Antibacterial activity against Bacillus cereus CIP 6624 after 18 hrs by agar dilution method; settings: CIP 6624, 18 h
Procedure, shortened: (§1)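 Agar-dilution MIC against Gram-positive strains. Compounds in DMSO, geometric dilutions giving final 100−0.75 mg/L in Mueller Hinton agar. Strains grown 18 h at 37 °C in trypticase soy broth, diluted in sterile water, spotted by Steers inoculator (about 1000 UFC/spot). Plates incubated 18 h at 37 °C; DMSO blank; ofloxacin positive control. MIC = lowest concentration with no visible growth.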

Bacillus cereus [2] = experiment: Antibacterial activity against Bacillus cereus N190 after 18 hrs by agar dilution method; settings: N190, 18 h; procedure, shortened: as §1
Bacillus cereus [3] = experiment: Antibacterial activity against Bacillus cereus N258 after 18 hrs by agar dilution method; settings: N258, 18 h; procedure, shortened: as §1
Bacillus cereus [4] = experiment: Antibacterial activity against Bacillus cereus N349 after 18 hrs by agar dilution method; settings: N349, 18 h; procedure, shortened: as §1
Bacillus spizizenii = experiment: Antibacterial activity against Bacillus subtilis ATCC 6633 after 18 hrs by agar dilution method; settings: ATCC 6633, 18 h; procedure, shortened: as §1
Corynebacterium striatum = experiment: Antibacterial activity against Corynebacterium striatum N840 after 18 hrs by agar dilution method; settings: N840, 18 h; procedure, shortened: as §1
Enterococcus avium = experiment: Antibacterial activity against Enterococcus avium CIP 104053 after 18 hrs by agar dilution method; settings: CIP 104053, 18 h; procedure, shortened: as §1
[5] = tested on: Enterococcus casseliflavus; experiment: Antibacterial activity against Enterococcus casseliflavus N487 after 18 hrs by agar dilution method; settings: N487, 18 h; procedure, shortened: as §1
[6] = tested on: Enterococcus casseliflavus; experiment: Antibacterial activity against Enterococcus casseliflavus CIP 103018 after 18 hrs by agar dilution method; settings: CIP 103018, 18 h; procedure, shortened: as §1
Enterococcus durans = experiment: Antibacterial activity against Enterococcus durans CIP 104999 after 18 hrs by agar dilution method; settings: CIP 104999, 18 h; procedure, shortened: as §1
Enterococcus faecalis [7] = experiment: Antibacterial activity against Enterococcus faecalis CIP 103214 after 18 hrs by agar dilution method; settings: CIP 103214, 18 h; procedure, shortened: as §1
Enterococcus faecalis [8] = experiment: Antibacterial activity against Enterococcus faecalis CIP 104676 after 18 hrs by agar dilution method; settings: CIP 104676, 18 h; procedure, shortened: as §1
Enterococcus faecalis [9] = experiment: Antibacterial activity against Enterococcus faecalis N491 after 18 hrs by agar dilution method; settings: N491, 18 h; procedure, shortened: as §1
Enterococcus faecalis [10] = experiment: Antibacterial activity against Enterococcus faecalis N518 after 18 hrs by agar dilution method; settings: N518, 18 h; procedure, shortened: as §1
Enterococcus faecalis [11] = experiment: Antibacterial activity against Enterococcus faecalis N520 after 18 hrs by agar dilution method; settings: N520, 18 h; procedure, shortened: as §1
Enterococcus faecium [12] = experiment: Antibacterial activity against Enterococcus faecium CIP 103014 after 18 hrs by agar dilution method; settings: CIP 103014, 18 h; procedure, shortened: as §1
Enterococcus faecium [13] = experiment: Antibacterial activity against Enterococcus faecium CIP 107387 after 18 hrs by agar dilution method; settings: CIP 107387, 18 h; procedure, shortened: as §1
Enterococcus faecium [14] = experiment: Antibacterial activity against Enterococcus faecium N490 after 18 hrs by agar dilution method; settings: N490, 18 h; procedure, shortened: as §1
Enterococcus faecium [15] = experiment: Antibacterial activity against Enterococcus faecium N507 after 18 hrs by agar dilution method; settings: N507, 18 h; procedure, shortened: as §1
Enterococcus faecium [16] = experiment: Antibacterial activity against Enterococcus faecium N733 after 18 hrs by agar dilution method; settings: N733, 18 h; procedure, shortened: as §1
Enterococcus faecium [17] = experiment: Antibacterial activity against Enterococcus faecium N823 after 18 hrs by agar dilution method; settings: N823, 18 h; procedure, shortened: as §1
Enterococcus gallinarum [18] = experiment: Antibacterial activity against Enterococcus gallinarum CIP 105985 after 18 hrs by agar dilution method; settings: CIP 105985, 18 h; procedure, shortened: as §1
Enterococcus gallinarum [19] = experiment: Antibacterial activity against Enterococcus gallinarum N489 after 18 hrs by agar dilution method; settings: N489, 18 h; procedure, shortened: as §1
Enterococcus gallinarum [20] = experiment: Antibacterial activity against Enterococcus gallinarum N492 after 18 hrs by agar dilution method; settings: N492, 18 h; procedure, shortened: as §1
Enterococcus hirae = experiment: Antibacterial activity against Enterococcus hirae CIP 5855 after 18 hrs by agar dilution method; settings: CIP 5855, 18 h; procedure, shortened: as §1
Listeria innocua = experiment: Antibacterial activity against Listeria innocua E044 after 18 hrs by agar dilution method; settings: E044, 18 h; procedure, shortened: as §1
Listeria monocytogenes [21] = experiment: Antibacterial activity against Listeria monocytogenes CIP 103575 after 18 hrs by agar dilution method; settings: CIP 103575, 18 h; procedure, shortened: as §1
Listeria monocytogenes [22] = experiment: Antibacterial activity against Listeria monocytogenes N783 after 18 hrs by agar dilution method; settings: N783, 18 h; procedure, shortened: as §1
Listeria monocytogenes [23] = experiment: Antibacterial activity against Listeria monocytogenes N836 after 18 hrs by agar dilution method; settings: N836, 18 h; procedure, shortened: as §1
Listeria monocytogenes [24] = experiment: Antibacterial activity against Listeria monocytogenes N851 after 18 hrs by agar dilution method; settings: N851, 18 h; procedure, shortened: as §1
Staphylococcus aureus [25] = experiment: Antibacterial activity against Staphylococcus aureus ATCC 25923 after 18 hrs by agar dilution method; settings: ATCC 25923, 18 h; procedure, shortened: as §1
Staphylococcus aureus [26] = experiment: Antibacterial activity against Staphylococcus aureus ATCC 9144 oxford after 18 hrs by agar dilution method; procedure, shortened: as §1
Staphylococcus aureus [27] = experiment: Antibacterial activity against Staphylococcus aureus CIP 483 after 18 hrs by agar dilution method; settings: CIP 483, 18 h; procedure, shortened: as §1
Staphylococcus aureus [28] = experiment: Antibacterial activity against Staphylococcus aureus CIP 53154 after 18 hrs by agar dilution method; settings: CIP 53154, 18 h; procedure, shortened: as §1
Staphylococcus aureus [29] = experiment: Antibacterial activity against Staphylococcus aureus CIP 53156 after 18 hrs by agar dilution method; settings: CIP 53156, 18 h; procedure, shortened: as §1
Staphylococcus aureus [30] = experiment: Antibacterial activity against Staphylococcus aureus CIP 5710 after 18 hrs by agar dilution method; settings: CIP 5710, 18 h; procedure, shortened: as §1
Staphylococcus aureus [31] = experiment: Antibacterial activity against Staphylococcus aureus CIP 7625 after 18 hrs by agar dilution method; settings: CIP 7625, 18 h; procedure, shortened: as §1
Staphylococcus aureus [32] = experiment: Antibacterial activity against Staphylococcus aureus CRBIP 2121 after 18 hrs by agar dilution method; settings: CRBIP 2121, 18 h; procedure, shortened: as §1
[33] = tested on: Staphylococcus epidermidis; experiment: Antibacterial activity against Staphylococcus epidermidis CIP 53124 after 18 hrs by agar dilution method; settings: CIP 53124, 18 h; procedure, shortened: as §1
[34] = tested on: Staphylococcus haemolyticus; experiment: Antibacterial activity against Staphylococcus haemolyticus CIP 8156 after 18 hrs by agar dilution method; settings: CIP 8156, 18 h; procedure, shortened: as §1
[35] = tested on: Staphylococcus intermedius; experiment: Antibacterial activity against Staphylococcus intermedius N987 after 18 hrs by agar dilution method; settings: N987, 18 h; procedure, shortened: as §1
[36] = tested on: Staphylococcus lugdunensis; experiment: Antibacterial activity against Staphylococcus lugdunensis ATCC 43809 after 18 hrs by agar dilution method; settings: ATCC 43809, 18 h; procedure, shortened: as §1
[37] = tested on: Staphylococcus saprophyticus; experiment: Antibacterial activity against Staphylococcus saprophyticus CIP 76125 after 18 hrs by agar dilution method; settings: CIP 76125, 18 h; procedure, shortened: as §1
[38] = tested on: Staphylococcus saprophyticus; experiment: Antibacterial activity against Staphylococcus saprophyticus E260 after 18 hrs by agar dilution method; settings: E260, 18 h; procedure, shortened: as §1
Mammaliicoccus sciuri = experiment: Antibacterial activity against Staphylococcus sciuri N993 after 18 hrs by agar dilution method; settings: N993, 18 h; procedure, shortened: as §1
Streptococcus agalactiae = experiment: Antibacterial activity against Streptococcus agalactiae CIP 103227 after 18 hrs by agar dilution method; settings: ATCC 13813, 18 h; procedure, shortened: as §1
MRC5 [39] = experiment: Cytotoxicity against human MRC5 cells assessed as growth inhibition at 10^-5 M after 72 hrs by MTS assay relative to control; settings: MRC5, 72 h, read-out: GI
Procedure, shortened: (§2)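 Cells from ATCC; HCT-116 grown in RPMI 1640 and MRC5 in DMEM, each with 10% FCS and 1% glutamine, 37 °C, 5% CO2. Seeded at 2.5 × 10^3 cells/well, cultured 24 h, then exposed to compounds at 1 and 10 μM final for 72 h. MTS read-out, absorbance 490 nm; percent index from treated/control OD490 × 100, three experiments.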

MRC5 [40] = experiment: Cytotoxicity against human MRC5 cells assessed as growth inhibition at 10^-6 M after 72 hrs by MTS assay relative to control; settings: MRC5, 72 h, read-out: GI; procedure, shortened: as §2
HCT-116 [41] = experiment: Cytotoxicity against human HCT116 cells assessed as growth inhibition at 10^-5 M after 72 hrs by MTS assay relative to control; settings: HCT-116, 72 h, read-out: GI; procedure, shortened: as §2
HCT-116 [42] = experiment: Cytotoxicity against human HCT116 cells assessed as growth inhibition at 10^-6 M after 72 hrs by MTS assay relative to control; settings: HCT-116, 72 h, read-out: GI; procedure, shortened: as §2

Q: Which results are given for CC1(C)CCC[C@]2(C)[C@@H]1CC[C@]1(CO)O[C@@H](C3=CC(=O)OC3O)C[C@H]12 (stereo not given in full)?
A: MIC (Bacillus cereus [1]): 46 µM (≈ 16.1 µg/mL); MIC (Bacillus cereus [2]): 23 µM (≈ 8.06 µg/mL); MIC (Bacillus cereus [3]): 46 µM (≈ 16.1 µg/mL); MIC (Bacillus cereus [4]): 46 µM (≈ 16.1 µg/mL); MIC (Bacillus spizizenii): 46 µM (≈ 16.1 µg/mL); MIC (Corynebacterium striatum): > 46 µM; MIC (Enterococcus avium): > 46 µM; MIC [5]: > 46 µM; MIC [6]: > 46 µM; MIC (Enterococcus durans): > 46 µM; MIC (Enterococcus faecalis [7]): > 46 µM; MIC (Enterococcus faecalis [8]): > 46 µM; MIC (Enterococcus faecalis [9]): > 46 µM; MIC (Enterococcus faecalis [10]): > 46 µM; MIC (Enterococcus faecalis [11]): > 46 µM; MIC (Enterococcus faecium [12]): > 46 µM; MIC (Enterococcus faecium [13]): > 46 µM; MIC (Enterococcus faecium [14]): > 46 µM; MIC (Enterococcus faecium [15]): > 46 µM; MIC (Enterococcus faecium [16]): > 46 µM; MIC (Enterococcus faecium [17]): > 46 µM; MIC (Enterococcus gallinarum [18]): > 46 µM; MIC (Enterococcus gallinarum [19]): > 46 µM; MIC (Enterococcus gallinarum [20]): > 46 µM; MIC (Enterococcus hirae): > 46 µM; MIC (Listeria innocua): > 46 µM; MIC (Listeria monocytogenes [21]): > 46 µM; MIC (Listeria monocytogenes [22]): > 46 µM; MIC (Listeria monocytogenes [23]): > 46 µM; MIC (Listeria monocytogenes [24]): > 46 µM; MIC (Staphylococcus aureus [25]): > 46 µM; MIC (Staphylococcus aureus [26]): > 46 µM; MIC (Staphylococcus aureus [27]): > 46 µM; MIC (Staphylococcus aureus [28]): > 46 µM; MIC (Staphylococcus aureus [29]): > 46 µM; MIC (Staphylococcus aureus [30]): > 46 µM; MIC (Staphylococcus aureus [31]): > 46 µM; MIC (Staphylococcus aureus [32]): > 46 µM; MIC [33]: > 46 µM; MIC [34]: > 46 µM; MIC [35]: > 46 µM; MIC [36]: > 46 µM; MIC [37]: > 46 µM; MIC [38]: > 46 µM; MIC (Mammaliicoccus sciuri): > 46 µM; MIC (Streptococcus agalactiae): > 46 µM; inhibition of growth at 10 µM (MRC5 [39]): 92%; inhibition of growth at 1 µM (MRC5 [40]): 29%; inhibition of growth at 10 µM (HCT-116 [41]): 84%; inhibition of growth at 1 µM (HCT-116 [42]): 0%
